This is an account of results in ChEMBL document CHEMBL4431364, “Discovery and synthetic optimization of a novel scaffold for hydrophobic tunnel-targeted autotaxin inhibition” (Bioorg Med Chem, 2016).

Experiment [1] has as its target T1, Autotaxin (Homo sapiens, UniProt Q13822). The experiment is described as follows: Inhibition of C-terminal FLAG tagged human recombinant ATX expressed in insect sf9 cells at 10 uM using FS-3 as substrate measured every 2 mins for 60 mins by FRET assay. In a few lines:
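10 μM compound with 10 nM human FLAG-fusion ATX in pH 8.0 Tris buffer (30 μM BSA, 1 mM CaCl2, 1 mM MgCl2, 5 mM KCl, 140 mM NaCl) and 1 μM FS-3. Fluorescence at ex 485/em 520 nm read every 2 min for 60 min at 37 °C. Normalized to no-ATX (0%) and ATX without compound (100%). Triplicate.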

Experiment [2] has as its target T1, Autotaxin. Description: Inhibition of C-terminal FLAG tagged human recombinant ATX expressed in insect sf9 cells at 10 uM using pNP-TMP as substrate measured every 2 mins for 60 mins by absorbance.

Usually inhibition stands for the change of the read-out against control, counted positive when it falls. In the case of `O=C(O)c1ccc(N2CCN(C(=O)COc3ccccc3C(F)(F)F)CC2)cc1`, the inhibition in experiment [1] was 10.9%; in experiment [2] it was -0.8%.

As to `O=C(O)c1cccc(N2CCN(C(=O)COc3ccccc3F)CC2)c1`, the inhibition turned out to be 10.8% in experiment [1] and 10.9% in experiment [2].

For the compound `O=C(COc1ccccc1Cl)N1CCN(c2cccc([N+](=O)[O-])c2)CC1`, the inhibition in experiment [1] is 41.9%; in experiment [2], 4.9%.

As for `O=C(O)c1ccc(N2CCN(C(=O)COc3ccc(F)cc3)CC2)cc1`, the inhibition in experiment [1] is 0.9%; in experiment [2], -6.5%.

Consider `O=C(O)c1ccccc1N1CCN(C(=O)COc2ccccc2F)CC1`, for which the results for the inhibition in experiment [1] and in experiment [2] were -7.6% and -5.7%, respectively.

Turning to `O=C(O)c1ccccc1N1CCN(C(=O)COc2ccc(Cl)cc2Cl)CC1`, the values for the inhibition in experiment [1] and in experiment [2] were 27.6% and -7.9%, respectively.

Turning to `O=C(COc1ccc(F)cc1)N1CCN(c2ccccc2[N+](=O)[O-])CC1`, the inhibition in experiment [1] was 42.4%; in experiment [2], 19.9%.

On to `O=C(COc1ccccc1F)N1CCN(c2ccccc2[N+](=O)[O-])CC1`, for which the inhibition in experiment [1] is 25.6%; in experiment [2], -1.8%.

`O=C(COc1cccc(C(F)(F)F)c1)N1CCN(c2ccccc2[N+](=O)[O-])CC1`: the inhibition in experiment [1] is 49.2%; in experiment [2] it was 35.4%.

For the compound `O=C(O)c1ccccc1N1CCN(C(=O)COc2cccc(F)c2)CC1`, the inhibition in experiment [1] was -5.5%; in experiment [2] it was -4.8%.

As for `O=C(COc1cccc(F)c1)N1CCN(c2ccccc2[N+](=O)[O-])CC1`, the inhibition in experiment [1] was 39.5%; in experiment [2] it was 18.2%.

For the compound `O=C(COc1ccc(F)cc1)N1CCN(c2cccc([N+](=O)[O-])c2)CC1`, the values for the inhibition in experiment [1] and in experiment [2] were 48.1% and 8.9%, respectively.

In the case of `O=C(O)c1ccc(N2CCN(C(=O)COc3ccccc3Cl)CC2)cc1`, the inhibition in experiment [1] was 27.6%; in experiment [2], 7.3%.

Consider `O=C(O)c1ccc(N2CCN(C(=O)COc3cc(Cl)cc(Cl)c3)CC2)cc1`, for which the inhibition was determined as 46.7% in experiment [1] and 27.8% in experiment [2].

For `O=C(O)c1ccccc1N1CCN(C(=O)COc2ccccc2Cl)CC1`, the figures for the inhibition in experiment [1] and in experiment [2] were 12.1% and 1.7%, respectively.

Turning to `O=C(O)c1ccc(N2CCN(C(=O)COc3ccc(C(F)(F)F)cc3)CC2)cc1`, the inhibition amounted to 46% in experiment [1] and 7.9% in experiment [2].

As to `O=C(O)c1ccc(N2CCN(C(=O)COc3ccc(Cl)cc3Cl)CC2)cc1`, the inhibition was 23.9% in experiment [1] and 9.7% in experiment [2].

In the case of `O=C(O)c1cccc(N2CCN(C(=O)COc3ccccc3Cl)CC2)c1`, the inhibition is 42% in experiment [1] and 11.5% in experiment [2].

With `O=C(O)c1ccccc1N1CCN(C(=O)COc2ccccc2C(F)(F)F)CC1`, the inhibition stood at 17.3% in experiment [1] and 4.6% in experiment [2].

For the compound `O=C(O)c1ccccc1N1CCN(C(=O)COc2cccc(C(F)(F)F)c2)CC1`, the results for the inhibition in experiment [1] and in experiment [2] were 41.3% and -3.5%, respectively.

On to `O=C(O)c1ccccc1N1CCN(C(=O)COc2ccc(F)cc2)CC1`, for which the inhibition is 11.5% in experiment [1] and -7.2% in experiment [2].

Consider `O=C(O)c1ccc(N2CCN(C(=O)COc3cccc(C(F)(F)F)c3)CC2)cc1`, for which, in experiment [1], the inhibition was found to be 43%.

For the compound `O=C(COc1ccccc1Cl)N1CCN(c2ccccc2[N+](=O)[O-])CC1`, the inhibition in experiment [1] worked out at 47.1%; in experiment [2], 18.7%.

Take `O=C(COc1cccc(Cl)c1)N1CCN(c2ccccc2[N+](=O)[O-])CC1`: the inhibition came to 42.7% in experiment [1] and 24.9% in experiment [2].

As for `CCCC#CC(=O)NCC(=O)Nc1ccc2c3c(cccc13)-c1ccccc1-2`, the inhibition in experiment [1] was determined as 6.06%.

Take `Cc1c(Br)cc(C(=O)OCC(=O)c2ccccc2)c(C)c1C`: the inhibition in experiment [1] came to 6.54%.

Consider `CC(C)/C=C/C(=O)N1CCN(C(=O)C2CCC3C4CC=C5CC(O)CCC5(C)C4CCC23C)CC1` (stereo unspecified), for which the inhibition in experiment [1] is 13.3%.

As for `CC(C)COc1cnc(SSc2ncc(OCC(C)C)cn2)nc1`, the inhibition in experiment [1] is 20.6%.
